Results: ChEMBL document CHEMBL1129543, “Synthesis and evaluation of N-(phenylacetyl)trifluoromethanesulfonamides as anticonvulsant agents” (J Med Chem, 1996)

Key:
[1] = system: Mus musculus; experiment: Anti-seizure activity was evaluated by Neurologic toxicity (rotarod test) at dose 300 mg/kg after 0.5 hours; ++ denotes antiseizure activity; type: functional, organism-based; set-up: dose 300 mg/kg
Method in brief: (§1)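 Phase I neurotoxicity in mice by rotorod ataxia test. Compound given ip at 30, 100, 300 or 600 mg/kg in 30% PEG 400, read 0.5 h and 4 h after. Scored ++++ to + for toxicity at 30 to 600 mg/kg; - means no toxicity.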

[2] = system: Mus musculus; experiment: Median effective dose was evaluated by Maximal electroshock seizure test through intraperitoneal administration; type: functional; conditions: ip
Method in brief: (§2)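 Phase II in mice, ip dosing in 30% PEG 400. Groups of 6-12 mice per dose until at least three points fall in 10-90% protection. […] MES: 50 mA, 0.2 s corneal. scMet: pentylenetetrazol 85 mg/kg sc.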

[3] = system: Mus musculus; experiment: Anti-seizure activity was evaluated by Subcutaneous pentylenetetrazole seizure test at dose 300 mg/kg after 4.0 hours; ++ denotes antiseizure activity; type: functional, organism-based; set-up: dose 300 mg/kg
Method in brief: (§3)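 Phase I screen in mice: ip dosing at 30, 100, 300 and 600 mg/kg in 30% PEG 400, read 0.5 h and 4 h after. Pentylenetetrazol given sc at CD97 (85 mg/kg). Protection means no clonic spasm of at least 5 s over 30 min. Scored ++++ to + for 30 to 600 mg/kg.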

[4] = system: Mus musculus; experiment: Anti-seizure activity was evaluated by Neurologic toxicity (rotarod test) at dose 600 mg/kg after 4.0 hours; + denotes neurotoxicity; type: functional, organism-based; set-up: dose 600 mg/kg; method in brief: as §1
[5] = species: Rattus norvegicus; experiment: Protective index (TD50/ED50) was determined against scMet induced seizure in rat.; type: functional
Method in brief: (§4)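 Oral dosing in 30% PEG 400: phase IV in mice (0.01 mL/g), phase VI in Sprague-Dawley rats (0.004 mL/g). ED50/TD50 found as in phase II, at the stated time of peak effect. MES current 50 mA in mice, 150 mA in rats. Toxicity by rotorod in mice; positional sense, gait and stance in rats. PI = TD50/ED50.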

[6] = system: Mus musculus; experiment: Anti-seizure activity was evaluated by Maximal electroshock seizure (MES) test at dose 100 mg/kg after 0.5 hours; +++ denotes antiseizure activity; type: functional, organism-based; set-up: dose 100 mg/kg
Method in brief: (§5)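 Phase I screen in mice: ip injection at 30, 100, 300 and 600 mg/kg in 30% PEG 400 (0.01 mL/g). Test run 0.5 h and 4 h after dosing. 60-Hz AC, 50 mA, via corneal electrodes for 0.2 s. Protection means abolition of hind-leg tonic extension. Scored ++++ to + for activity at 30 to 600 mg/kg.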

[7] = species: Mus musculus; experiment: Time to peak toxicity was evaluated by Maximal electroshock seizure test in hours; type: functional
[8] = system: Mus musculus; experiment: Median effective dose was evaluated by subcutaneous pentylenetetrazole seizure test through intraperitoneal administration; type: functional; method in brief: as §2
[9] = species: Rattus norvegicus; experiment: Protective index (TD50/ED50) was determined against MES induced seizure in rat.; type: functional; method in brief: as §4
[10] = species: Mus musculus; experiment: Time to peak activity was evaluated by Maximal electroshock seizure test in hours; type: functional
[11] = system: Mus musculus; experiment: Anti-seizure activity was evaluated by Subcutaneous pentylenetetrazole seizure test at dose 100 mg/kg after 0.5 hours; +++ denotes antiseizure activity; type: functional, organism-based; set-up: dose 100 mg/kg; method in brief: as §3
[12] = system: Mus musculus; experiment: Median toxic dose was evaluated by […] through intraperitoneal administration; type: functional
[13] = system: Mus musculus; experiment: Anti-seizure activity was evaluated by Neurologic toxicity (rotarod test) at dose 300 mg/kg after 4.0 hours; ++ denotes antiseizure activity; type: functional, organism-based; set-up: dose 300 mg/kg; method in brief: as §1
[14] = system: Mus musculus; experiment: Anti-seizure activity was evaluated by Neurologic toxicity (rotarod test) at dose 600 mg/kg after 0.5 hours; + denotes neurotoxicity; type: functional, organism-based; set-up: dose 600 mg/kg; method in brief: as §1
[15] = system: Mus musculus; experiment: Anti-seizure activity was evaluated by Maximal electroshock seizure (MES) test at dose 300 mg/kg after 0.5 hours; ++ denotes antiseizure activity; type: functional, organism-based; set-up: dose 300 mg/kg; method in brief: as §5
[16] = system: Mus musculus; experiment: Time to peak effect in Rats was evaluated by Subcutaneous pentylenetetrazole seizure test in hours by oral administration; type: functional
Method in brief: (§6)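 Oral dosing in Sprague-Dawley rats (30% PEG 400, 0.004 mL/g). Time to peak effect, in hours, was read in the MES test (150 mA, 60 Hz, corneal, 0.2 s; loss of tonic hind-leg extension) and in the scMet test (pentylenetetrazol 70 mg/kg sc; no clonus ≥5 s within 30 min).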

[17] = system: Mus musculus; experiment: Median Effective dose was evaluated by Subcutaneous pentylenetetrazole seizure test in Rats by oral administration; type: functional
[18] = system: Mus musculus; experiment: Time to peak effect in Rats was evaluated by Neurologic toxicity (rotarod test) in hours by oral administration; type: functional
[19] = system: Mus musculus; experiment: Time to peak effect in mice was evaluated by Neurologic toxicity (rotarod test) in hours by oral administration; type: functional
Method in brief: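 Oral dosing in mice in 30% PEG 400 (0.01 mL/g). Neurologic deficit was scored by the rotorod ataxia test, and the time of peak effect was given in hours.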

[20] = system: Mus musculus; experiment: Time to peak effect in mice was evaluated by Subcutaneous pentylenetetrazole seizure test in hours by oral administration; type: functional
Method in brief: as §4, with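 “in rats. PTZ sc 85 mg/kg in mice, 70 mg/kg in rats. Toxicity by” for “in rats. Toxicity by”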

[21] = system: Mus musculus; experiment: Median lethal dose was evaluated by mortality after 24 hr through ip injection administration; type: functional
Method in brief: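 Mice were dosed ip in 30% PEG 400. Mortality was scored 24 h after injection in groups of eight. The 24-h LD₅₀ was derived as for the ED₅₀/TD₅₀, with 95% confidence intervals.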

[22] = system: Mus musculus; experiment: Median Effective dose was evaluated by Maximal electroshock seizure (MES) test in Rats by oral administration up to 1200 mg/kg; g= no protection; type: functional, organism-based; set-up: dose 1200 mg/kg
[23] = system: Mus musculus; experiment: Median Effective dose was evaluated by Maximal electroshock seizure (MES) test in mice by oral administration up to 2000 mg/kg; f=no protection; type: functional, organism-based; set-up: dose 2000 mg/kg
[24] = system: Mus musculus; experiment: […] was evaluated by Neurologic toxicity (rotarod test) in mice by oral administration; type: functional
Method in brief: as §4, with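 “in rats. PTZ sc 85 mg/kg in mice, 70 mg/kg in rats. Toxicity by” for “in rats. Toxicity by”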

[25] = system: Mus musculus; experiment: Median Effective dose was evaluated by Subcutaneous pentylenetetrazole seizure test in mice by oral administration; type: functional
[26] = system: Mus musculus; experiment: Inhibition of seizures induced in mice by a convulsant dose of bicuculline through ip administration; type: functional
Method in brief: (§7)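 Phase V differentiation in mice: test drug given ip at time of peak therapeutic effect, then the CD₉₇ of each convulsant (picrotoxin, bicuculline, strychnine) given ip as a 0.5% solution; observation 30 min for bicuculline and strychnine, 45 min for picrotoxin. Drug in 30% PEG 400, 0.01 mL/g. ED₅₀ with 95% confidence intervals from ≥3 points in the 10-90% protection range, groups of 6-12 mice.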

[27] = system: Mus musculus; experiment: Inhibition of picrotoxin-induced seizures in mice by ip administration at 250-1000 mg/kg (h= maximum 62.5% protection); type: functional, organism-based; method in brief: as §7
[28] = system: Mus musculus; experiment: Time to peak effect in Rats was evaluated by Maximal electroshock seizure (MES) test in hours by oral administration; type: functional; method in brief: as §6
[29] = system: Mus musculus; experiment: Time to peak effect in mice was evaluated by Maximal electroshock seizure (MES) test in hours by oral administration; type: functional
Method in brief: as §4, with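 “in rats. PTZ sc 85 mg/kg in mice, 70 mg/kg in rats. Toxicity by” for “in rats. Toxicity by”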

[30] = species: Mus musculus; experiment: Median hypnotic dose was evaluated by loss of righting reflex; type: functional
[31] = system: Mus musculus; experiment: Anti-seizure activity was evaluated by Subcutaneous pentylenetetrazole seizure test at dose 100 mg/kg after 4.0 hours; +++ denotes antiseizure activity; type: functional, organism-based; set-up: dose 100 mg/kg; method in brief: as §3
[32] = system: Mus musculus; experiment: Anti-seizure activity was evaluated by Subcutaneous pentylenetetrazole seizure test at dose 600 mg/kg after 0.5 hours; + denotes neurotoxicity; type: functional, organism-based; set-up: dose 600 mg/kg; method in brief: as §3

Row | Structure (SMILES) | ED50 [2] [mg/kg] | Activity [4] | PI [5] | Activity [6] | TPE [7] | ED50 [8] [mg/kg] | PI [9] | TPE [10] | Activity [11] | TD50 [12] [mg/kg] | Activity [14] | other results
1 | O=C(Cc1cccc(Cl)c1)NS(=O)(=O)C(F)(F)F | 6.8 | Antiseizure activity | 7.2 | Antiseizure activity | 0.5 | 35 | 37 | 2 | Antiseizure activity | 249 |  | Activity [1]: Antiseizure activity; Activity [3]: Antiseizure activity
2 | O=C(Cc1ccc(Cl)cc1)NS(=O)(=O)C(F)(F)F | 7.6 |  | 4.2 |  | 4 | 49 | 27 | 4 | Antiseizure activity | 206 | Antiseizure activity | Activity [13]: Antiseizure activity; Activity [15]: Antiseizure activity
3 | CCC1(C)CC(=O)NC1=O (stereo not given) [ETHOSUXIMIDE] | > 1000 |  |  |  | 0.5 | 130 |  | 0.5 |  | 441 |  | TPE [16]: 2 h; ED50 [17]: 54 mg/kg; TPE [18]: 2 h; TPE [19]: 1 h; TPE [20]: 0.5 h; LD50 [21]: 1810 mg/kg; ED50 [22]: No protection; ED50 [23]: No protection; TD50 [24]: 879 mg/kg; ED50 [25]: 193 mg/kg; ED50 [26]: 459 mg/kg; ED50 [27]: Max protection; TPE [28]: 2 h; TPE [29]: 0.5 h; HD50 [30]: 850 mg/kg
4 | O=C(Cc1ccc(Br)cc1)NS(=O)(=O)C(F)(F)F | 23 | Antiseizure activity | 5.3 | Antiseizure activity | 2 | 55 | 13 | 4 |  | 291 | Antiseizure activity | Activity [31]: Antiseizure activity; Activity [32]: Antiseizure activity
